{"source": "ChEMBL document CHEMBL5653617", "about": "“Inhibition of BRD4 attenuates tumor cell self-renewal and suppresses stem cell signaling in MYC driven medulloblastoma” (Oncotarget, 2014)", "key": {"D283 Med [1]": {"tested_on": "D283 Med", "experiment": "Suppression of human D283 Med cells self-renewal cultured in serum free condition assessed as reduction in formation of new neurosphere at 300 nM", "format": "functional, cell-based", "procedure,_shortened": "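Cells grown as neurospheres in serum-free medium for 48 h, dissociated, and seeded in a limiting dilution from 1000 to 1 cell/well, with 300 nM drug or DMSO. After 7 days in serum-free culture, neurospheres per well counted and plotted against cells seeded.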"}, "[2]": {"experiment": "Toxicity in athymic nude mouse xenografted with human Daoy cells assessed as change in body weight at 50 mg/kg, ip administered 5 days a week for 4 weeks and measured after 20 days", "format": "organism-based", "conditions": "in vivo, 1152 h, time 48 day", "procedure,_shortened": "(§1)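 Daoy cells (1.0×10^7 in PBS) injected into the flank of athymic nude mice. Dosing began once tumors were palpable, at a mean of 52 days post inoculation. 50 mg/kg i.p. or DMSO vehicle given 5 days/week for 4 weeks, n=10, with tumors followed a further 20 days. Volume by caliper as π/6 × L × W × H. Body weight recorded 3 times weekly.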"}, "D458 Med": {"tested_on": "D458 Med", "experiment": "Induction of cell cycle arrest in human D458 Med cells assessed as accumulation of cells at G1 phase at 300 nM incubated for 48 hrs by flow cytometry analysis (reference value: 35.85 +/- 1.37%)", "format": "functional"}, "[3]": {"molecular_target": "Bromodomain-containing protein 4 (Homo sapiens) (UniProt O60885)", "conditions": "D283 Med, dose 300.0 nM"}, "Daoy [4]": {"tested_on": "Daoy", "experiment": "Downregulation of CENPF gene expression in human Daoy cells at 300 nM by GSEA method", "format": "functional, cell-based", "procedure,_shortened": "(§2)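 Daoy cells treated with DMSO or 300 nM drug. RNA extracted and hybridized to Affymetrix HG-ST2.0 arrays. Analysis in R/Bioconductor with gene set enrichment analysis. Regulated transcripts defined as p < 0.05, FDR < 0.05, fold change < 0.67 (down) or > 1.5 (up).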"}, "D283 Med [5]": {"tested_on": "D283 Med", "experiment": "Induction of cell cycle arrest in human D283 Med cells assessed as S phase cells at 300 nM incubated for 48 hrs by flow cytometry analysis (reference value: 19.88 +/- 1.26 %)", "format": "functional"}, "Daoy [6]": {"tested_on": "Daoy", "experiment": "Downregulation of IFRD1 gene expression in human Daoy cells at 300 nM by GSEA method", "format": "functional, cell-based", "procedure,_shortened": "as §2"}, "Daoy [7]": {"tested_on": "Daoy", "experiment": "Antitumor activity against human Daoy cells xenografted in athymic nude mice assessed as reduction in tumor growth at 50 mg/kg, ip administered 5 days a week for 4 weeks and measured after 20 days", "format": "functional, organism-based", "conditions": "time 48.0 day", "procedure,_shortened": "as §1"}, "Daoy [8]": {"tested_on": "Daoy", "experiment": "Downregulation of MYBL2 gene expression in human Daoy cells at 300 nM by GSEA method", "format": "functional, cell-based", "procedure,_shortened": "as §2"}, "D283 Med [9]": {"tested_on": "D283 Med", "experiment": "Induction of cell cycle arrest in human D283 Med cells assessed as accumulation of cells at G1 phase at 300 nM incubated for 48 hrs by flow cytometry analysis (reference value: 23.47 +/- 0.29%)", "format": "functional"}, "Daoy [10]": {"tested_on": "Daoy", "experiment": "Induction of cell cycle arrest in human Daoy cells assessed as S phase cells at 300 nM incubated for 48 hrs by flow cytometry analysis (reference value: 15.39 +/- 1.73%)", "format": "functional"}, "Medulloblastoma cell": {"tested_on": "Medulloblastoma cell", "experiment": "Induction of cell cycle arrest in patient-derived Medulloblastoma cells assessed as accumulation of cells at G1 phase at 300 nM", "format": "functional, cell-based", "conditions": "Homo sapiens"}, "[11]": {"molecular_target": "Bromodomain-containing protein 4 (Homo sapiens) (UniProt O60885)", "conditions": "Daoy, dose 300.0 nM"}, "[12]": {"molecular_target": "Bromodomain-containing protein 4 (Homo sapiens) (UniProt O60885)", "conditions": "D283 Med, dose 300.0 nM", "remark": "listed apart in the source"}, "[13]": {"molecular_target": "Bromodomain-containing protein 4 (Homo sapiens) (UniProt O60885)", "conditions": "D283 Med, dose 300.0 nM", "remark": "listed apart in the source"}}, "note": "Activity calls are given as the source filed them."}
{"compound": "Cc1sc2c(c1C)C(c1ccc(Cl)cc1)=N[C@@H](CC(=O)OC(C)(C)C)c1nnc(C)n1-2", "values": [{"measurement": "Activity", "setting": "D283 Med [1]", "result": "Active"}, {"measurement": "Activity", "setting": "[2]", "result": "Non-Toxic"}, {"measurement": "Activity", "setting": "D458 Med", "result": 46.86, "unit": "%"}, {"measurement": "inhibition", "setting": "[3]", "result": "Active"}, {"measurement": "Activity", "setting": "Daoy [4]", "result": "Active"}, {"measurement": "Activity", "setting": "D283 Med [5]", "result": 14.093, "unit": "%"}, {"measurement": "Activity", "setting": "Daoy [6]", "result": "Active"}, {"measurement": "Activity", "setting": "Daoy [7]", "result": "Active"}, {"measurement": "Activity", "setting": "Daoy [8]", "result": "Active"}, {"measurement": "Activity", "setting": "D283 Med [9]", "result": 30.373, "unit": "%"}, {"measurement": "Activity", "setting": "Daoy [10]", "result": 3.736, "unit": "%"}, {"measurement": "Activity", "setting": "Medulloblastoma cell", "result": "Active"}, {"measurement": "inhibition", "setting": "[11]", "result": "Active"}, {"measurement": "inhibition", "setting": "[12]", "result": "Active"}, {"measurement": "inhibition", "setting": "[13]", "result": "Active"}]}
